{"data": "Measured values pooled from the literature", "target": "Mitogen-activated protein kinase kinase kinase 15 (MAP3K15, Homo sapiens, UniProt Q6ZN16)", "One construct used (Q6ZN16 1-1313)": "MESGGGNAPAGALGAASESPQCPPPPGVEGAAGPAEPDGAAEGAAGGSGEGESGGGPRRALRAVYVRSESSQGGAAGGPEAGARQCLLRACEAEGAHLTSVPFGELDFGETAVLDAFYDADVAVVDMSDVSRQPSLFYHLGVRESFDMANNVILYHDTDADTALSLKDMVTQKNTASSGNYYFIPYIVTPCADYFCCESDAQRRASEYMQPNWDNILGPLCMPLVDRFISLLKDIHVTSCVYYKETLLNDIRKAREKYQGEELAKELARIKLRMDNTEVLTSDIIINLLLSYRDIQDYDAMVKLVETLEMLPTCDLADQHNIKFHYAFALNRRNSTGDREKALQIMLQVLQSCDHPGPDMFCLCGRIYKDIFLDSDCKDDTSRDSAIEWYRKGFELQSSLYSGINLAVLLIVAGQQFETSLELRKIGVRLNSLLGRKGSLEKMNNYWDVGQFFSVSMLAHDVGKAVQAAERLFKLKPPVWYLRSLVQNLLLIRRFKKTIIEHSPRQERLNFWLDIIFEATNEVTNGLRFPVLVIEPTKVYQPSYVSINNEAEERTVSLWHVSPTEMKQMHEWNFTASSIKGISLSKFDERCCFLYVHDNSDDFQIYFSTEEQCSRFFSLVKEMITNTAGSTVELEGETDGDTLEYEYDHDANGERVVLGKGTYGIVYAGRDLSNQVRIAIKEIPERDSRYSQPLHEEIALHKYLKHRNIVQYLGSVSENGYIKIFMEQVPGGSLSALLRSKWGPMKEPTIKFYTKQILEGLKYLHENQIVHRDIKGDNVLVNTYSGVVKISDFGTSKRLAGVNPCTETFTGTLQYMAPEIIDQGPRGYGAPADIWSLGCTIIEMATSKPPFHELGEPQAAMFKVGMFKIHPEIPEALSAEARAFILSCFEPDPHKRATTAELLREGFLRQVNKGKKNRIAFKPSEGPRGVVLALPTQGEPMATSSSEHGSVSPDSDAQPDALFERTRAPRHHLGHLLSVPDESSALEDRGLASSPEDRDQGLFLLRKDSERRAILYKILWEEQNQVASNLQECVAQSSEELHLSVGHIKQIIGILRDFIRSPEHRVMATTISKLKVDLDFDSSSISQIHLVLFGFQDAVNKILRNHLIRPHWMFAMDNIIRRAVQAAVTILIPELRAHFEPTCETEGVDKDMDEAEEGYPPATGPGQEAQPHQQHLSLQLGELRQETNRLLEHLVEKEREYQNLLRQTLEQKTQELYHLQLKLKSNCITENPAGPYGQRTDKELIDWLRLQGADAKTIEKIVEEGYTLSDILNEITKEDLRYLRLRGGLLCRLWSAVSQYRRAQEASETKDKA", "note": "Lines come from different studies, so protocols differ."}
{"Structure (SMILES)": "c1cnn2ncc(-c3ccnc(N4CCC45COC5)n3)c2c1", "assay": "binding", "conditions": "1 µM", "remaining binding": "68%"}
{"Structure (SMILES)": "C[C@@]1(Cc2ccc(C#N)cc2)C(=O)N(c2cc(Cl)cc(Cl)c2)c2ncc(C(=O)NC3(c4nc(C5CCC5)no4)CC3)n21", "assay": "cell-free assay, competition with immobilised ligand", "conditions": "1 µM", "remaining binding": "81%"}
{"Structure (SMILES)": "O=C(c1ccc(Nc2ncc(Cl)c(-c3ccc(Cl)s3)n2)cc1)N1CCC(N2CCCC2)CC1", "assay": "binding, competition with immobilised ligand", "conditions": "1 µM", "remaining binding": "52%"}
{"Structure (SMILES)": "CC1=C(C#N)C(c2ccc3c(c2)c(NC(=O)c2ccccc2C)nn3C)C(C#N)=C(C)N1", "assay": "cell-free assay, competition with immobilised ligand", "conditions": "1 µM", "remaining binding": "96%"}
{"Structure (SMILES)": "COc1cnc(Nc2cccc(S(N)(=O)=O)c2)nc1N1CCN(c2ccccc2)C(=O)C1", "assay": "binding, competition with immobilised ligand", "conditions": "1 µM", "remaining binding": "69%"}
{"Structure (SMILES)": "F[C@@H]1CCN(c2nccc(-c3cnn4ncccc34)n2)C1", "assay": "binding", "conditions": "1 µM", "remaining binding": "100%"}
{"Structure (SMILES)": "CNC(=O)[C@@H]1CC[C@@H](n2c(-c3ccc4cnccc4c3)nc3ccc(C(=O)NCc4cccc(C(N)=O)c4)cc32)C1", "assay": "binding, competition with immobilised ligand", "conditions": "1 µM", "remaining binding": "99%"}
{"Structure (SMILES)": "COc1ncc2cc3ccccc3nc2c1C#N", "assay": "cell-free assay, competition with immobilised ligand", "conditions": "5 µM", "remaining binding": "95%"}
{"Structure (SMILES)": "Cn1cc(Cl)c2c(Oc3c(F)cc(Nc4cc(Cl)nc(N)n4)cc3F)ccnc21", "assay": "cell-free assay, competition with immobilised ligand", "conditions": "0.1 µM", "remaining binding": "84%"}
{"Structure (SMILES)": "O=C(NCC1CCOCC1)c1n[nH]cc1NC(=O)c1c(F)cccc1F", "assay": "binding, competition with immobilised ligand", "conditions": "1 µM", "remaining binding": "72%"}
{"Structure (SMILES)": "O=C(NCCCN1CCOCC1)c1ccc(Nc2ncc(Cl)c(-c3ccc(Cl)s3)n2)cc1", "assay": "binding, competition with immobilised ligand", "conditions": "1 µM", "remaining binding": "68%"}
{"Structure (SMILES)": "Cc1cnn2ncc(-c3ccnc(N(C)C)n3)c2c1", "assay": "binding", "conditions": "1 µM", "remaining binding": "100%"}
{"Structure (SMILES)": "O=C(NCCCN1CCOCC1)c1ccc(Nc2nccc(-c3cc4ccccc4s3)n2)cc1", "assay": "binding, competition with immobilised ligand", "conditions": "1 µM", "remaining binding": "56%"}
{"Structure (SMILES)": "N[C@@H]1CCN(c2nccc(-c3cnn4ncccc34)n2)C1", "assay": "binding", "conditions": "1 µM", "remaining binding": "92%"}
{"Structure (SMILES)": "Nc1ncc2c(n1)-c1c([nH]c3ccc(C#CC4CC4)cc13)CCCC2", "assay": "binding, competition with immobilised ligand", "conditions": "1 µM", "remaining binding": "73%"}
{"Structure (SMILES)": "Cn1nc(C(F)(F)F)cc1-c1cnc(N2CCc3cc(S(=O)(=O)Nc4c(F)cc(Cl)cc4F)cc(N4CCCC4=O)c32)nc1", "assay": "cell-free assay, competition with immobilised ligand", "conditions": "1 µM", "remaining binding": "81%"}
{"Structure (SMILES)": "C[C@@H]1CCN(c2nccc(-c3cnn4ncccc34)n2)C1", "assay": "binding", "conditions": "1 µM", "remaining binding": "100%"}
{"Structure (SMILES)": "O=c1nc(-c2ccccn2)sc2ccccc12", "assay": "binding, competition with immobilised ligand", "conditions": "1 µM", "remaining binding": "100%"}
{"Structure (SMILES)": "c1cncc(-c2cccc(Nc3nccc(NC4CCCCC4)n3)c2)c1", "assay": "binding, competition with immobilised ligand", "conditions": "10 µM", "remaining binding": "77%"}
{"Structure (SMILES)": "O=C(O)c1cc(-c2ccc(C3CCNCC3)cc2)c2ccc(-c3ccc(C(F)(F)F)cc3)cc2c1", "assay": "cell-free assay, competition with immobilised ligand", "conditions": "1 µM", "remaining binding": "99%"}
{"Structure (SMILES)": "COc1ccnn2ncc(-c3ccnc(N(C)C)n3)c12", "assay": "binding", "conditions": "1 µM", "remaining binding": "100%"}
